Converted amounts (≈) assume the structure as drawn.
Experiments:
Type in all cases: functional
[1] = system: Escherichia coli; assay: In vitro antibacterial activity of compound against Escherichia coli SKF 12140
[2] = system: Klebsiella pneumoniae; assay: In vitro antibacterial activity of compound against Klebsiella pneumoniae ISM
[3] = system: Mycobacterium scrofulaceum; assay: In vitro activity of compound against slowly growing Mycobacterium scrofulaceum 1292
Method in brief: (§1)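 Medium was Middlebrook 7H10 agar with 2% glycerol and 10% OADC. Organisms from Loevenstein-Jensen slants were grown in 7H9 broth with 0.5% Tween and 10% OADC, adjusted to McFarland no. 1, and spotted with a multipoint inoculator. Sealed plates were incubated at 22, 30 or 37 °C for 4-20 days depending on strain.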

[4] = system: Mycobacterium scrofulaceum; assay: In vitro activity of compound against slowly growing Mycobacterium scrofulaceum 1293; method in brief: as §1
[5] = system: Mycobacterium scrofulaceum; assay: In vitro activity of compound against slowly growing Mycobacterium scrofulaceum 1297; method in brief: as §1
[6] = system: Mycobacterium scrofulaceum; assay: In vitro activity of compound against slowly growing Mycobacterium scrofulaceum 1301; method in brief: as §1
[7] = system: Mycolicibacterium smegmatis; assay: In vitro activity of compound against rapidly growing Mycobacterium smegmatis 139; method in brief: as §1
[8] = system: Mycolicibacterium smegmatis; assay: In vitro activity of compound against rapidly growing Mycobacterium smegmatis 1442; method in brief: as §1
[9] = system: Mycolicibacterium smegmatis; assay: In vitro activity of compound against rapidly growing Mycobacterium smegmatis 31; method in brief: as §1
[10] = system: Mycobacterium xenopi; assay: In vitro activity compound against slowly growing Mycobacterium xenopi 1446; method in brief: as §1
[11] = system: Mycobacterium xenopi; assay: In vitro activity of compound against slowly growing Mycobacterium xenopi 554; method in brief: as §1
[12] = system: Mycobacterium xenopi; assay: In vitro activity of compound against slowly growing Mycobacterium xenopi 555; method in brief: as §1
[13] = system: Mycolicibacterium phlei; assay: In vitro activity of compound against rapidly growing Mycobacterium phlei 141; method in brief: as §1
[14] = system: Mycolicibacterium phlei; assay: In vitro activity of compound against rapidly growing Mycobacterium phlei 1283; method in brief: as §1
[15] = system: Mycolicibacterium phlei; assay: In vitro activity of compound against rapidly growing Mycobacterium phlei 1289; method in brief: as §1
[16] = system: Mycobacterium kansasii; assay: In vitro activity of compound against slowly growing Mycobacterium kansasii 1299; method in brief: as §1
[17] = system: Mycobacterium marinum; assay: In vitro activity of compound against slowly growing Mycobacterium marinum 1388; method in brief: as §1
[18] = system: Mycobacterium marinum; assay: In vitro activity of compound against slowly growing Mycobacterium marinum 1390; method in brief: as §1
[19] = system: Mycobacterium marinum; assay: In vitro activity of compound against slowly growing Mycobacterium marinum 1391; method in brief: as §1
[20] = system: Mycolicibacterium fortuitum; assay: In vitro activity of compound against rapidly growing Mycobacterium fortuitum 114; method in brief: as §1
[21] = system: Mycolicibacterium fortuitum; assay: In vitro activity of compound against rapidly growing Mycobacterium fortuitum 1285; method in brief: as §1
[22] = system: Mycolicibacterium fortuitum; assay: In vitro activity of compound against rapidly growing Mycobacterium fortuitum 1287; method in brief: as §1
[23] = system: Mycolicibacterium fortuitum; assay: In vitro activity compound against rapidly growing Mycobacterium fortuitum 1302; method in brief: as §1
[24] = system: Mycolicibacterium fortuitum; assay: In vitro activity of compound against rapidly growing Mycobacterium fortuitum 140; method in brief: as §1
[25] = system: Mycolicibacterium fortuitum; assay: In vitro activity compound against rapidly growing Mycobacterium fortuitum 1440; method in brief: as §1
[26] = system: Mycolicibacterium fortuitum; assay: In vitro activity of compound against rapidly growing Mycobacterium fortuitum 646; method in brief: as §1
[27] = system: Mycolicibacterium fortuitum; assay: In vitro activity of compound against rapidly growing Mycobacterium fortuitum 726; method in brief: as §1
[28] = system: Mycobacterium gordonae; assay: In vitro activity of compound against slowly growing Mycobacterium gordonae 1294; method in brief: as §1
[29] = system: Mycobacterium gordonae; assay: In vitro activity of compound against slowly growing Mycobacterium gordonae 1441; method in brief: as §1
[30] = system: Mycobacterium kansasii; assay: In vitro activity of compound against slowly growing Mycobacterium kansasii 1291; method in brief: as §1
[31] = system: Mycobacterium kansasii; assay: In vitro activity of compound against slowly growing Mycobacterium kansasii 1298; method in brief: as §1
[32] = system: Mycolicibacterium flavescens; assay: In vitro activity of compound against rapidly growing Mycobacterium flavescens 1284; method in brief: as §1
[33] = system: Mycolicibacterium flavescens; assay: In vitro activity of compound against rapidly growing Mycobacterium flavescens 1286; method in brief: as §1
[34] = system: Mycobacterium marinum; assay: In vitro activity of compound against slowly growing Mycobacterium marinum 1392 h; method in brief: as §1
[35] = system: Mycobacterium marinum; assay: In vitro activity of compound against slowly growing Mycobacterium marinum 1393; method in brief: as §1
[36] = system: Mycobacterium marinum; assay: In vitro activity of compound against slowly growing Mycobacterium marinum 1394; method in brief: as §1
[37] = system: Mycobacterium marinum; assay: In vitro activity of compound against slowly growing Mycobacterium marinum 1447; method in brief: as §1
[38] = system: Mycobacterium tuberculosis; assay: In vitro antibacterial activity of compound against Mycobacterium tuberculosis H37Rv ATCC 9660
[39] = system: Mycobacteroides chelonae; assay: In vitro activity of compound against rapidly growing Mycobacterium chelonae 1443; method in brief: as §1
[40] = system: Mycobacterium avium; assay: 50% inhibition of the 20 Mycobacterium (MAC) avium complex clinical isolates
Method in brief: (§2)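 Agar-dilution MICs, 2-fold dilutions over 128-0.0001 μg/mL, on Middlebrook 7H10 agar with 2% glycerol and 10% OADC. Organisms from Loevenstein-Jensen slants were grown in 7H9 broth with 0.5% Tween and 10% OADC, adjusted to McFarland no. 1, and spotted with a multipoint inoculator. Plates were sealed and incubated at 22, 30 or 37 °C for 4-20 days depending on strain.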

[41] = system: Mycobacterium avium; assay: Minimum inhibitory concentration of compound against 20 Mycobacterium avium complex (MAC) clinical isolates; method in brief: as §2
[42] = system: Neisseria gonorrhoeae; assay: In vitro antibacterial activity of compound against Neisseria gonorrhoeae ISM 68/126
[43] = system: Pseudomonas aeruginosa; assay: In vitro antibacterial activity of compound against Pseudomonas aeruginosa ATCC 10145
Method in brief: (§3)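 Twofold microdilution MIC in Iso-Sensitest broth over 128-0.0001 µg/mL. Inoculum was 10^4 cfu/mL, with incubation at 37 °C for 18-24 h.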

[44] = system: Proteus vulgaris; assay: In vitro antibacterial activity of compound against Proteus vulgaris X19H ATCC 881
[45] = system: Staphylococcus epidermidis; assay: In vitro antibacterial activity of compound against Staphylococcus epidermidis ATCC 12228; method in brief: as §3
[46] = system: Streptococcus pyogenes; assay: In vitro antibacterial activity of compound against Streptococcus pyogenes C 203 SKF 13400
Method in brief: (§4)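 Streptococcal MICs were run by twofold microdilution in Todd-Hewitt broth over 128-0.0001 µg/mL. Inoculum was 10^4 cfu/mL, with incubation at 37 °C for 18-24 h.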

[47] = system: Staphylococcus aureus; assay: In vitro antibacterial activity of compound against Staphylococcus aureus Tour L 165; method in brief: as §3
[48] = system: Streptococcus pneumoniae; assay: In vitro antibacterial activity of compound against Streptococcus pneumoniae UC 41; method in brief: as §4
[49] = system: Enterococcus faecalis; assay: In vitro antibacterial activity of compound against Streptococcus faecalis ATCC 7080.; method in brief: as §3
[50] = system: Mycolicibacterium fortuitum; assay: In vitro activity of compound against rapidly growing Mycobacterium fortuitum 645; method in brief: as §1
[51] = system: Haemophilus influenzae; assay: In vitro antibacterial activity of compound against Haemophilus influenzae ATCC 19418
[52] = system: Mycobacterium xenopi; assay: In vitro activity of compound against slowly growing Mycobacterium xenopi 556; method in brief: as §1

COC1/C=C/OC2(C)Oc3c(C)c(O)c4c(O)c(c5c(c4c3C2=O)=NC2(CCN(CC(C)C)CC2)N=5)NC(=O)/C(C)=C\C=C\C(C)C(O)C(C)C(O)C(C)C(OC(C)=O)C1C (configuration not stated) showed an MIC [1] of 16 µg/mL (≈ 18.9 µM), an MIC [2] of 16 µg/mL (≈ 18.9 µM) and an MIC50 [3] of 0.032 µg/mL (≈ 0.0378 µM). The MIC50 [4] was 0.032 µg/mL (≈ 0.0378 µM), the MIC50 [5] was 0.063 µg/mL (≈ 0.0744 µM) and the MIC50 [6] was 2 µg/mL (≈ 2.36 µM). For the same compound, the MIC50 [7] was 4 µg/mL (≈ 4.72 µM), the MIC50 [8] was 4 µg/mL (≈ 4.72 µM) and the MIC50 [9] was 4 µg/mL (≈ 4.72 µM). The MIC50 [10] was 0.125 µg/mL (≈ 0.148 µM), the MIC50 [11] was 0.125 µg/mL (≈ 0.148 µM) and the MIC50 [12] was 0.125 µg/mL (≈ 0.148 µM). It also gave an MIC50 [13] of 0.061 µg/mL (≈ 0.072 µM), an MIC50 [14] of 0.016 µg/mL (≈ 0.0189 µM) and an MIC50 [15] of 2 µg/mL (≈ 2.36 µM). The MIC50 [16] was 0.5 µg/mL (≈ 0.59 µM), the MIC50 [17] was 0.25 µg/mL (≈ 0.295 µM) and the MIC50 [18] was 1 µg/mL (≈ 1.18 µM). For the same compound, the MIC50 [19] was 0.25 µg/mL (≈ 0.295 µM), the MIC50 [20] was 8 µg/mL (≈ 9.44 µM) and the MIC50 [21] was 4 µg/mL (≈ 4.72 µM). It also gave an MIC50 [22] of 1 µg/mL (≈ 1.18 µM), an MIC50 [23] of 1 µg/mL (≈ 1.18 µM) and an MIC50 [24] of 4 µg/mL (≈ 4.72 µM). The MIC50 [25] was 16 µg/mL (≈ 18.9 µM), the MIC50 [26] was 8 µg/mL (≈ 9.44 µM) and the MIC50 [27] was 16 µg/mL (≈ 18.9 µM). It also gave an MIC50 [28] of 0.5 µg/mL (≈ 0.59 µM), an MIC50 [29] of 1 µg/mL (≈ 1.18 µM) and an MIC50 [30] of 1 µg/mL (≈ 1.18 µM). It also gave an MIC50 [31] of 0.063 µg/mL (≈ 0.0744 µM), an MIC50 [32] of 8 µg/mL (≈ 9.44 µM) and an MIC50 [33] of 0.063 µg/mL (≈ 0.0744 µM). The MIC50 [34] was 0.25 µg/mL (≈ 0.295 µM), the MIC50 [35] was 0.25 µg/mL (≈ 0.295 µM) and the MIC50 [36] was 0.25 µg/mL (≈ 0.295 µM). For the same compound, the MIC50 [37] was 0.25 µg/mL (≈ 0.295 µM), the MIC [38] was 0.008 µg/mL (≈ 0.00944 µM) and the MIC50 [39] was 32 µg/mL (≈ 37.8 µM). It also gave an MIC50 [40] of 1 µg/mL (≈ 1.18 µM), an MIC50 [41] of 0.25 µg/mL (≈ 0.295 µM) and an MIC [42] of 0.5 µg/mL (≈ 0.59 µM). For the same compound, the MIC [43] was 8 µg/mL (≈ 9.44 µM), the MIC [44] was 16 µg/mL (≈ 18.9 µM) and the MIC [45] was 0.032 µg/mL (≈ 0.0378 µM). The MIC [46] was 0.032 µg/mL (≈ 0.0378 µM), the MIC [47] was 0.063 µg/mL (≈ 0.0744 µM) and the MIC [48] was 0.032 µg/mL (≈ 0.0378 µM). It also gave an MIC [49] of 2 µg/mL (≈ 2.36 µM), an MIC50 [50] of 1 µg/mL (≈ 1.18 µM) and an MIC [51] of 0.125 µg/mL (≈ 0.148 µM). The MIC50 [52] was 0.125 µg/mL (≈ 0.148 µM).

Source: ChEMBL document CHEMBL1124774, “Synthesis and biological activity of some derivatives of rifamycin P” (1990)
